Measurements from ChEMBL document CHEMBL2010803, “Novel NSAID 1-acyl-4-cycloalkyl/arylsemicarbazides and 1-acyl-5-benzyloxy/hydroxy carbamoylcarbazides as potential anticancer agents and antioxidants” (Eur J Med Chem, 2012).
Calls of active or inactive are those of the source. The rule behind the calls is not given here.

Assays:
HeLa = assay: Cytostatic activity against human HeLa cells after 3 days by coulter counter analysis; format: functional, cell-based; settings: 72 h
Outline: (§1)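 300,000–500,000 cells/ml mixed 1:1 with compound dilutions and incubated at 37 °C for 2 days (L1210) or 3 days (CEM, HeLa). Cell number counted with a Coulter counter; HeLa trypsinized before counting.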

[1] = system: Mammalian orthoreovirus 1; assay: Antiviral activity against Reovirus-1 infected in african green monkey Vero cells assessed as inhibition of virus-induced cytopathic effect at 0.32 to 100 uM; format: functional, organism-based
Outline: (§2)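 Confluent cell cultures were infected with 100 CCID50 of virus in the presence of test compound at 100, 40, 8, 1.6 and 0.32 μM. Cytopathic effect was scored once it was complete in untreated infected controls.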

Sindbis virus = assay: Antiviral activity against Sindbis virus infected in african green monkey Vero cells assessed as inhibition of virus-induced cytopathic effect at 0.32 to 100 uM; format: functional, organism-based; outline: as §2
[2] = system: Vesicular stomatitis virus; assay: Antiviral activity against VSV infected in human lung fibroblast assessed as inhibition of virus-induced cytopathic effect at 0.32 to 100 uM; format: functional, organism-based
Coxsackievirus B4 [3] = assay: Antiviral activity against Coxsackievirus B4 infected in human cervix carcinoma cells assessed as inhibition of virus-induced cytopathic effect at 0.32 to 100 uM; format: functional, organism-based; outline: as §2
MCF7 = assay: Cytostatic activity against human MCF7 cells after 72 hrs by MTT assay; format: functional, cell-based; settings: MCF7, 72 h
Outline: (§3)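 Monolayers in DMEM with 10% FBS, 2 mM L-glutamine and penicillin/streptomycin, 37 °C, 5% CO2. Seeded at 1–3 × 10^4 cells/ml, then compound added in tenfold dilutions (10⁻⁸–10⁻⁴ M) for 72 h. MTT read at 570 nm; percent growth taken against time-zero and untreated controls. IC50 by linear regression; quadruplicate, at least two experiments.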

Felid alphaherpesvirus 1 = assay: Antiviral activity against Feline herpesvirus infected in feline CRFK cells assessed as inhibition of virus-induced cytopathic effect at 0.32 to 100 uM; format: functional, organism-based; outline: as §2
Human alphaherpesvirus 1 = assay: Antiviral activity against HSV1 KOS infected in human lung fibroblast assessed as inhibition of virus-induced cytopathic effect at 0.32 to 100 uM; format: functional, organism-based; outline: as §2
Influenza A virus [4] = assay: Antiviral activity against Influenza A virus H3N2 infected in MDCK cells assessed as inhibition of virus-induced cytopathic effect at 0.32 to 100 uM; format: functional, organism-based
Outline: (§4)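 Confluent MDCK monolayers were infected in the presence of the compound at 100, 40, 8, 1.6 and 0.32 μM. Viral cytopathicity was scored once it was complete in untreated infected control cultures.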

[5] = system: Respiratory syncytial virus; assay: Antiviral activity against RSV infected in human cervix carcinoma cells assessed as inhibition of virus-induced cytopathic effect at 0.32 to 100 uM; format: functional, organism-based; outline: as §2
[6] = system: Vesicular stomatitis virus; assay: Antiviral activity against Vesicular stomatitis virus infected in human cervix carcinoma cells assessed as inhibition of virus-induced cytopathic effect at 0.32 to 100 uM; format: functional, organism-based
Outline: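 Confluent human cervix carcinoma (HeLa) cultures received 100 CCID50 of VSV together with the compound at 100, 40, 8, 1.6 or 0.32 μM. Cytopathicity was read at the point of full CPE in infected, untreated control wells.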

L1210 = assay: Cytostatic activity against mouse L1210 cells after 2 days by coulter counter analysis; format: functional, cell-based; settings: L1210, 48 h; outline: as §1
Human respirovirus 3 = assay: Antiviral activity against Parainfluenza virus 3 infected in african green monkey Vero cells assessed as inhibition of virus-induced cytopathic effect at 0.32 to 100 uM; format: functional, organism-based; outline: as §2
[7] = system: Radical scavenging activity; assay: Antioxidant activity assessed as DPPH free radical scavenging activity at 100 uM after 60 mins by spectrophotometric analysis; format: functional
Outline: (§5)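 0.05 mM DPPH in absolute ethanol mixed with an equal volume of compound in DMSO (final 100 μM). Shaken and left 20 or 60 min, then absorbance read at 517 nm and percent activity calculated. Three replicates, averaged.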

NCI-H460 = assay: Cytostatic activity against human NCI-H460 cells after 72 hrs by MTT assay; format: functional, cell-based; settings: NCI-H460, 72 h; outline: as §3
Punta Toro virus = assay: Antiviral activity against Punta Toro virus infected in african green monkey Vero cells assessed as inhibition of virus-induced cytopathic effect at 0.32 to 100 uM; format: functional, organism-based; outline: as §2
[8] = system: Human immunodeficiency virus 1; assay: Antiviral activity against HIV1 3B infected in human CEM cells assessed as inhibition of virus-induced CEM giant cell formation at 0.32 to 100 uM after 4 days; format: functional, organism-based; settings: CCRF-CEM
Outline: (§6)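 CEM cells (~3 × 10^5 cells/cm³) exposed to 100 CCID50/ml of virus and seeded into wells holding compound dilutions. Incubated 4 days at 37 °C, then giant cell formation examined microscopically.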

Feline coronavirus = assay: Antiviral activity against Feline coronavirus infected in feline CRFK cells assessed as inhibition of virus-induced cytopathic effect at 0.32 to 100 uM; format: functional, organism-based; outline: as §2
Vaccinia virus = assay: Antiviral activity against Vaccinia virus infected in human lung fibroblast assessed as inhibition of virus-induced cytopathic effect at 0.32 to 100 uM; format: functional, organism-based; settings: Orthopoxvirus vaccinia
HCT-116 = assay: Cytostatic activity against human HCT116 cells after 72 hrs by MTT assay; format: functional, cell-based; settings: HCT-116, 72 h; outline: as §3
Influenza B virus = assay: Antiviral activity against Influenza B virus infected in MDCK cells assessed as inhibition of virus-induced cytopathic effect at 0.32 to 100 uM; format: functional, organism-based; outline: as §4
Glycine max = assay: Inhibition of soybean LOX assessed as conversion of sodium linoleate to 13- hydroperoxylinoleic acid at 100 uM
Human alphaherpesvirus 2 = assay: Antiviral activity against HSV2 G infected in human lung fibroblast assessed as inhibition of virus-induced cytopathic effect at 0.32 to 100 uM; format: functional, organism-based; settings: strain G; outline: as §2
Coxsackievirus B4 [9] = assay: Antiviral activity against Coxsackievirus B4 infected in african green monkey Vero cells assessed as inhibition of virus-induced cytopathic effect at 0.32 to 100 uM; format: functional, organism-based; outline: as §2
[10] = Antioxidant activity assessed as inhibition of AAPH-induced linoleic acid lipid peroxidation by measuring conjugated diene hydroperoxide level; format: functional; design: concentration or dose not given beside the values; settings: dose or concentration not given here
Outline: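 Linoleic acid sodium salt (10 μL of 16 mM) in 0.05 M phosphate buffer pH 7.4 at 37 °C. Oxidation started under air with 50 μL of 40 mM AAPH. Conjugated diene hydroperoxide formation followed as absorbance rise at 234 nm; control contains the same DMSO level. At least triplicate.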

Influenza A virus [11] = assay: Antiviral activity against Influenza A virus H1N1 infected in MDCK cells assessed as inhibition of virus-induced cytopathic effect at 0.32 to 100 uM; format: functional, organism-based; outline: as §4
[12] = system: Radical scavenging activity; assay: Antioxidant activity assessed as DPPH free radical scavenging activity at 100 uM after 20 mins by spectrophotometric analysis; format: functional; outline: as §5
[13] = system: Human immunodeficiency virus 2; assay: Antiviral activity against HIV2 ROD infected in human CEM cells assessed as inhibition of virus-induced CEM giant cell formation at 0.32 to 100 uM after 4 days; format: functional, organism-based; settings: ISOLATE ROD, CCRF-CEM; outline: as §6
CCRF-CEM = assay: Cytostatic activity against human CEM cells after 3 days by coulter counter analysis; format: functional, cell-based; settings: 72 h; outline: as §1

Row | Structure (SMILES) | IC50 (HeLa) [µM] | inhibition [1] | inhibition (Sindbis virus) | inhibition [2] | inhibition (Coxsackievirus B4 [3]) | IC50 (MCF7) [µM] | inhibition (Felid alphaherpesvirus 1) | inhibition (Human alphaherpesvirus 1) | inhibition (Influenza A virus [4]) | inhibition [5] | inhibition [6] | IC50 (L1210) [µM] | inhibition (Human respirovirus 3) | Activity [7] [%] | IC50 (NCI-H460) [µM] | inhibition (Punta Toro virus) | inhibition [8] | inhibition (Feline coronavirus) | inhibition (Vaccinia virus) | IC50 (HCT-116) [µM] | also measured
1 | CC(C(=O)NNC(=O)NNC(=O)NO)c1cccc(Cc2ccccc2)c1 (stereo unspecified) | ≥ 250 | inactive | inactive | inactive | inactive | > 100 | inactive | inactive | inactive | inactive | inactive | > 250 | inactive | 53 | > 100 | inactive | inactive | inactive | inactive | > 100 | inhibition (Influenza B virus): inactive; inhibition (Glycine max): 1%; inhibition (Human alphaherpesvirus 2): inactive; inhibition (Coxsackievirus B4 [9]): inactive; inhibition [10]: 28%; inhibition (Influenza A virus [11]): inactive; Activity [12]: 28%; inhibition [13]: inactive; IC50 (CCRF-CEM): > 250 µM
2 | NNC(=O)NOCc1ccccc1 | > 250 | inactive | inactive | inactive | inactive | > 100 | inactive | inactive | inactive | inactive | inactive | > 250 | inactive | 14 | > 100 | inactive | inactive | inactive | inactive | > 100 | inhibition (Influenza B virus): inactive; inhibition (Glycine max): inactive; inhibition (Human alphaherpesvirus 2): inactive; inhibition (Coxsackievirus B4 [9]): inactive; inhibition [10]: 36%; inhibition (Influenza A virus [11]): inactive; Activity [12]: 6%; inhibition [13]: inactive; IC50 (CCRF-CEM): > 250 µM
3 | CC(C(=O)NNC(=O)NO)c1cccc(Oc2ccccc2)c1 (stereo unspecified) | ≥ 250 | inactive | inactive | inactive | inactive | > 100 | inactive | inactive | inactive | inactive | inactive | 125 | inactive | 66 | > 100 | inactive | inactive | inactive | inactive | > 100 | inhibition (Influenza B virus): inactive; inhibition (Glycine max): 3%; inhibition (Human alphaherpesvirus 2): inactive; inhibition (Coxsackievirus B4 [9]): inactive; inhibition [10]: 22%; inhibition (Influenza A virus [11]): inactive; Activity [12]: 39%; inhibition [13]: inactive; IC50 (CCRF-CEM): 183 µM
4 | CC(C)Cc1ccc(C(C)C(=O)NNC(=O)NNC(=O)NO)cc1 (stereo unspecified) | > 250 | inactive | inactive | inactive | inactive | > 100 | inactive | inactive | inactive | inactive | inactive | > 250 | inactive | 46 | > 100 | inactive | inactive | inactive | inactive | > 100 | inhibition (Influenza B virus): inactive; inhibition (Glycine max): inactive; inhibition (Human alphaherpesvirus 2): inactive; inhibition (Coxsackievirus B4 [9]): inactive; inhibition [10]: 15%; inhibition (Influenza A virus [11]): inactive; Activity [12]: 24%; inhibition [13]: inactive; IC50 (CCRF-CEM): > 250 µM
